Data on 27 compounds can be found in ChEMBL document CHEMBL1146906, “Novel potent anticonvulsant agent containing a tetrahydroisoquinoline skeleton” (2006).

For one experiment, the species on record is Rattus norvegicus. Description: Inhibition of AMPA-induced membrane current in Wistar rat olfactory cortex at 0.5 uM by voltage clamp method. The format is functional. Further details: scale not given: the % may be the effect or the level left. In a few lines:
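Transverse olfactory cortex slices from male Wistar rats, kept in oxygenated Krebs solution and superfused with 1 µM TTX. Neurons voltage-clamped at -70 mV. Test agent diluted from DMSO stock into Krebs (0.1-1% v/v DMSO) and pre-incubated 10 min. Peak inward currents evoked by 0.25-5 µM AMPA measured. Pooled means, N = 7.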

The target in experiment [1] is Glutamate receptor ionotropic, AMPA (Rattus norvegicus) (UniProt P19491+P19492+P19493+P19490). Description: Displacement of [3H]AMPA from AMPA receptor at 0.5 uM. In kind it is protein-complex assay. In a few lines: (§1)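 Radioligand binding assays run at 0.5 µM test compound, using [3H]AMPA, [3H]CGP 39653 or [3H]kainic acid as ligand.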
Experiment [2] concerns the target Glutamate NMDA receptor (Rattus norvegicus) (UniProt P35439+Q00959+Q00960+Q00961+Q62645+Q8VHN2+Q9R1M7). The experiment can be described thus: Displacement of [3H]CGP-39653 from NMDA receptor at 0.5 uM. In kind it is protein-complex assay. In a few lines:
as §1

The target in experiment [3] is Glutamate receptor ionotropic, kainate (Rattus norvegicus) (UniProt P22756+Q01812+P42260+P42264+Q63273). Description: Displacement of [3H]kainic acid from kainate receptor at 0.5 uM. In kind it is protein-complex assay. The method in brief:
as §1
In general terms: Displacement assays read how much labelled ligand stays bound in the presence of the test substance.

Experiment [4] has as its system Mus musculus. The experiment can be described thus: Anticonvulsant activity against clonic phase of audiogenic seizures in ip dosed DBA/2 mouse. In kind it is functional. To be noted: DBA/2, ip. In a few lines: (§2)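 DBA/2 mice of either sex, groups of 10, given vehicle or each dose intraperitoneally, then exposed to auditory stimulation […]. Incidence of each seizure phase scored. ED50 per phase from dose-response curves fitted by Litchfield and Wilcoxon method. Groups compared by Fisher's exact probability test.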

The subject of experiment [5] is Mus musculus. The experiment can be described thus: Anticonvulsant activity against tonic phase of audiogenic seizures in ip dosed DBA/2 mouse. In kind it is functional. The conditions noted are these: DBA/2, ip. The method in brief: as §2

In the case of `COc1cc2c(cc1OC)C(c1ccc(Br)cc1)N(C(=O)CN1CCCCC1)CC2` (stereo not drawn), the Activity in the experiment listed under Rattus norvegicus was 6%; in experiment [1], less than 6%; in experiment [2] it was less than 6%; in experiment [3] it was less than 6%.
With `COc1cc2c(cc1OC)C(c1ccc(N)cc1)N(C(=O)CN1CCCCC1)CC2` (stereo not drawn), the values for the ED50 with Mus musculus [4] and in the experiment with Mus musculus [5] were 84.9 µmol/kg and 45.3 µmol/kg, respectively.
The corresponding values for `CCN(CC)CC(=O)N1CCc2cc(OC)c(OC)cc2C1c1ccccc1` (stereo not drawn) are 49.1 µmol/kg and 34.8 µmol/kg.
Turning to `CCN(CC)CC(=O)N1CCc2cc(OC)c(OC)cc2C1c1ccc(Br)cc1` (stereo not drawn), the ED50 (in general, the dose at which the effect has come halfway, by size or by number of responders) in the experiment with Mus musculus [4] was 50.5 µmol/kg; in the experiment with Mus musculus [5], 24.7 µmol/kg.
As to `CCN(CC)CC(=O)N1CCc2cc(OC)c(OC)cc2C1c1cccc([N+](=O)[O-])c1` (stereo not drawn), the ED50 in the experiment on Mus musculus [4] was determined as 38.6 µmol/kg; with Mus musculus [5], 16.7 µmol/kg.
Take `COc1cc2c(cc1OC)C(c1ccc(Cl)cc1)N(C(=O)CN1CCCCC1)CC2` (stereo not drawn): the ED50 worked out at 39.8 µmol/kg in the experiment on Mus musculus [4] and 17 µmol/kg with Mus musculus [5].
The corresponding values for `COc1cc2c(cc1OC)C(c1ccc(Cl)cc1)N(C(=O)CN1CCOCC1)CC2` (stereo not drawn) are more than 100 µmol/kg and 82.8 µmol/kg.
As to `COc1cc2c(cc1OC)C(c1ccc([N+](=O)[O-])cc1)N(C(=O)CN1CCCCC1)CC2` (stereo not drawn), the ED50 in the experiment with Mus musculus [4] and with Mus musculus [5] was more than 100 µmol/kg in each case.
Regarding `COc1cc2c(cc1OC)C(c1cccc(N)c1)N(C(=O)CN1CCOCC1)CC2` (stereo not drawn), the figures for the ED50 in the experiment on Mus musculus [4] and in the experiment with Mus musculus [5] were 63.4 µmol/kg and 34.3 µmol/kg, respectively.
Turning to `COc1cc2c(cc1OC)C(c1cccc([N+](=O)[O-])c1)N(C(=O)CN1CCOCC1)CC2` (stereo not drawn), the ED50 in the experiment with Mus musculus [4] and with Mus musculus [5] was more than 100 µmol/kg in each case.
As for `CCN(CC)CC(=O)N1CCc2cc(OC)c(OC)cc2C1c1ccc([N+](=O)[O-])cc1` (stereo not drawn), the ED50 in the experiment with Mus musculus [4] and in the experiment on Mus musculus [5] was more than 100 µmol/kg in each case.
`CCN(CC)CC(=O)N1CCc2cc(OC)c(OC)cc2C1c1ccc(N)cc1` (stereo not drawn): the ED50 in the experiment with Mus musculus [4] was 80.2 µmol/kg; with Mus musculus [5], 49 µmol/kg.
Turning to `COc1cc2c(cc1OC)C(c1ccc(Br)cc1)N(C(=O)CN1CCOCC1)CC2` (stereo not drawn), the figures for the ED50 with Mus musculus [4] and with Mus musculus [5] were more than 100 µmol/kg and 83.8 µmol/kg, respectively.
With `COc1cc2c(cc1OC)C(c1ccc(Cl)cc1)N(C(C)=O)CC2` (stereo not drawn), the Activity in the experiment listed under Rattus norvegicus is 7%.
In the case of `CCN(CC)CC(=O)N1CCc2cc(OC)c(OC)cc2C1c1cccc(N)c1` (stereo not drawn), the ED50 was found to be 111 µmol/kg in the experiment on Mus musculus [4] and 50.5 µmol/kg in the experiment on Mus musculus [5].
The matching figures for `COc1cc2c(cc1OC)C(c1cccc(N)c1)N(C(=O)CN1CCCCC1)CC2` (stereo not drawn): 70.2 µmol/kg and 47.3 µmol/kg.
For `CCN(CC)CC(=O)N1CCc2cc(OC)c(OC)cc2C1c1ccc(Cl)cc1` (stereo not drawn), the values for the ED50 in the experiment on Mus musculus [4] and in the experiment on Mus musculus [5] were 24.7 µmol/kg and 11.8 µmol/kg, respectively.
Take `COc1cc2c(cc1OC)C(c1cccc([N+](=O)[O-])c1)N(C(=O)CN1CCCCC1)CC2` (stereo not drawn): the ED50 with Mus musculus [4] is more than 100 µmol/kg; in the experiment with Mus musculus [5], 82.8 µmol/kg.
For `COc1cc2c(cc1OC)C(c1ccc([N+](=O)[O-])cc1)N(C(=O)CN1CCOCC1)CC2` (stereo not drawn), the ED50 is more than 100 µmol/kg in the experiment with Mus musculus [4] and 56.5 µmol/kg in the experiment on Mus musculus [5].
For the compound `COc1cc2c(cc1OC)C(c1ccc(N)cc1)N(C(=O)CN1CCOCC1)CC2` (stereo not drawn), the values for the ED50 with Mus musculus [4] and in the experiment on Mus musculus [5] were 87.5 µmol/kg and 63.4 µmol/kg, respectively.
In the case of `COc1cc2c(cc1OC)C(c1ccccc1)N(C(=O)CN1CCCCC1)CC2` (stereo not drawn), the ED50 with Mus musculus [4] and in the experiment with Mus musculus [5] was more than 100 µmol/kg each time.
As for `COc1cc2c(cc1OC)C(c1ccc(F)cc1)N(C(=O)CN1CCCCC1)CC2` (stereo not drawn), the ED50 turned out to be 82.8 µmol/kg in the experiment on Mus musculus [4] and 63 µmol/kg in the experiment on Mus musculus [5].
`CC(=O)N1N=C(c2ccc(N)cc2)c2cc3c(cc2C[C@H]1C)OCO3` [TALAMPANEL] yielded an ED50 with Mus musculus [5] of 9.7 µmol/kg.
For `COc1cc2c(cc1OC)C(c1ccc(N)cc1)=NNC(=O)C2`, the ED50 with Mus musculus [4] worked out at 15 µmol/kg.
In the case of `COc1cc2c(cc1OC)C(c1ccc(F)cc1)N(C(=O)CN1CCOCC1)CC2` (stereo not drawn), the ED50 was 71.7 µmol/kg with Mus musculus [4] and 46.9 µmol/kg in the experiment with Mus musculus [5].
For `CCN(CC)CC(=O)N1CCc2cc(OC)c(OC)cc2C1c1ccc(F)cc1` (stereo not drawn), the ED50 came to 44.5 µmol/kg in the experiment with Mus musculus [4] and 33 µmol/kg in the experiment with Mus musculus [5].
The matching figures for `COc1cc2c(cc1OC)C(c1ccccc1)N(C(=O)CN1CCOCC1)CC2` (stereo not drawn): more than 100 µmol/kg and more than 100 µmol/kg.
